Experimental findings from ChEMBL document CHEMBL2390954, “Discovery of a synthetic Aminopeptidase N inhibitor LB-4b as a potential anticancer agent” (Bioorg Med Chem Lett, 2013) are described below.

Structures are written as SMILES. Active and inactive are the calls of the source. The calls are words filed in the database; no cut-off is given here.

Data set [1] relates to ES2. Nature of the data set: Antiinvasive activity against human ES2 cells in matrigel-coated transwell chamber after 8 hrs by Crystal violet staining-based microscopy. The class given is functional, cell-based. The method in brief:
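Invasion assessed in Matrigel-coated Transwell chambers; ES-2 cells allowed to invade the Matrigel and reach the other side of the membrane over 8 h; graded doses tested.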

The subject of data set [2] is HUVEC. Nature of the data set: Antiangiogenic activity in HUVEC assessed as inhibition of tube formation at 100 ug/ml after 8 hrs by microscopic analysis. It counts as functional, cell-based. The conditions noted are these: Homo sapiens. A digest of the protocol: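 HUVECs plated on Matrigel to form capillary tube-like structures; tubular structure formation scored as inhibition rate versus untreated control; mean with SD from three independent experiments.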

The subject of data set [3] is HUVEC. Nature of the data set: Acute cytotoxicity against HUVEC at 100 ug/ml after 8 hrs by microscopic analysis. It counts as cell-based. The conditions noted are these: human. A digest of the protocol: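 Acute cytotoxicity judged by microscopic inspection of treated samples during the assay period on Matrigel.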
The test system of another data set is Aorta. The data set is described as follows: Antiangiogenic activity against Sprague-Dawley rat aortic rings assessed as inhibition of new microvessel growth at 100 ug/ml after 6 days. It counts as functional, tissue-based. A digest of the protocol:
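Rat aortic rings embedded on Matrigel; microvessel outgrowth from the ring scored and expressed as inhibition rate versus control; mean with SD from three independent experiments.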

Data set [4] in a line: Cytotoxicity against human ES2 cells after 24 hrs by MTT assay. It counts as functional. The conditions noted are these: ES-2, 24 h. In general terms: Tetrazolium assays rely on reduction of a dye to a coloured formazan, in cell work by metabolically active cells.
For data set [5], the system named is ES2. The data set is described as follows: Antimigratory activity against human ES2 cells in transwell chamber at 100 ug/ml after 3 hrs by Crystal violet staining-based microscopy. The class given is functional, cell-based. The method in brief:
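ES-2 cells placed in Transwell chambers with 8 µm micropore membranes, no Matrigel coating; cells crossing the membrane counted as migration rate relative to control; mean with SD from three independent experiments.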

Data set [6] concerns the target 72 kDa type IV collagenase (Homo sapiens, UniProt P08253). The data set is described as follows: Inhibition of recombinant MMP2 (unknown origin) using […] as substrate incubated for 5 mins prior to substrate addition measured after 60 mins by UV-Vis spectrophotometry.
For data set [7], the target named is T1, Aminopeptidase N (Homo sapiens, UniProt P15144). Nature of the data set: Inhibition of APN in human ES-2 cells using L-Leu-p-nitroanilide as substrate incubated for 5 mins prior to substrate addition measured after 1 hr by UV-Vis spectrophotometry. The class given is cell-based.
The target in data set [8] is T1, Aminopeptidase N. Nature of the data set: Ratio of betastatin IC50 to compound IC50 for APN in human ES-2 cells. The class given is cell-based.
Data set [9] addresses T2, Aminopeptidase N (Sus scrofa, UniProt P15145).
T2 sequence (P15145 whole entry): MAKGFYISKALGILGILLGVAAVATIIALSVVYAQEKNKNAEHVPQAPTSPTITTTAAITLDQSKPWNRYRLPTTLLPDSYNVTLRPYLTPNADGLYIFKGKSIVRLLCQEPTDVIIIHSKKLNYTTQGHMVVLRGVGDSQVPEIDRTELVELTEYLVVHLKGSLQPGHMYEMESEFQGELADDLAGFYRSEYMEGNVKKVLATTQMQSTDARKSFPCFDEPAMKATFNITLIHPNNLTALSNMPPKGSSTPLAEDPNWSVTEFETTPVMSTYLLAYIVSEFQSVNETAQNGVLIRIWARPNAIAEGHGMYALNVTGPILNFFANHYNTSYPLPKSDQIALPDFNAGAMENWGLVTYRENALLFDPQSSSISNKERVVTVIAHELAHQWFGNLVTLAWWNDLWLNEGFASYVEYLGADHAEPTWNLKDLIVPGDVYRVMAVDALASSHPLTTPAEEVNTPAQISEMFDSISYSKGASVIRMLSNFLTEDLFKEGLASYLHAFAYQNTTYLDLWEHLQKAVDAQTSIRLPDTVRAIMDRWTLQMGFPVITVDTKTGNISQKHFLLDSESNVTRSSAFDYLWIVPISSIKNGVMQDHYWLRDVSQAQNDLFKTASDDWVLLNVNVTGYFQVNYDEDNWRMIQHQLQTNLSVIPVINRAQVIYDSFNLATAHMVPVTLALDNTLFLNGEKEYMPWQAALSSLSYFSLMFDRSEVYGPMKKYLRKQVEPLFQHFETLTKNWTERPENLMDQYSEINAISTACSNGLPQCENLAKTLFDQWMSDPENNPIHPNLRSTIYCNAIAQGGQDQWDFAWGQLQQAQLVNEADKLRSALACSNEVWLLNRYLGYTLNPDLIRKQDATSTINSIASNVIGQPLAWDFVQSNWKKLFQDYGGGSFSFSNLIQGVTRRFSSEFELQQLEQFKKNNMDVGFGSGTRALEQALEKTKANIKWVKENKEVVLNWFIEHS
Nature of the data set: Inhibition of pig kidney APN using L-Leu-p-nitroanilide as substrate incubated for 5 mins prior to substrate addition measured after 30 mins by UV-Vis spectrophotometry.

T1 sequence (P15144 whole entry): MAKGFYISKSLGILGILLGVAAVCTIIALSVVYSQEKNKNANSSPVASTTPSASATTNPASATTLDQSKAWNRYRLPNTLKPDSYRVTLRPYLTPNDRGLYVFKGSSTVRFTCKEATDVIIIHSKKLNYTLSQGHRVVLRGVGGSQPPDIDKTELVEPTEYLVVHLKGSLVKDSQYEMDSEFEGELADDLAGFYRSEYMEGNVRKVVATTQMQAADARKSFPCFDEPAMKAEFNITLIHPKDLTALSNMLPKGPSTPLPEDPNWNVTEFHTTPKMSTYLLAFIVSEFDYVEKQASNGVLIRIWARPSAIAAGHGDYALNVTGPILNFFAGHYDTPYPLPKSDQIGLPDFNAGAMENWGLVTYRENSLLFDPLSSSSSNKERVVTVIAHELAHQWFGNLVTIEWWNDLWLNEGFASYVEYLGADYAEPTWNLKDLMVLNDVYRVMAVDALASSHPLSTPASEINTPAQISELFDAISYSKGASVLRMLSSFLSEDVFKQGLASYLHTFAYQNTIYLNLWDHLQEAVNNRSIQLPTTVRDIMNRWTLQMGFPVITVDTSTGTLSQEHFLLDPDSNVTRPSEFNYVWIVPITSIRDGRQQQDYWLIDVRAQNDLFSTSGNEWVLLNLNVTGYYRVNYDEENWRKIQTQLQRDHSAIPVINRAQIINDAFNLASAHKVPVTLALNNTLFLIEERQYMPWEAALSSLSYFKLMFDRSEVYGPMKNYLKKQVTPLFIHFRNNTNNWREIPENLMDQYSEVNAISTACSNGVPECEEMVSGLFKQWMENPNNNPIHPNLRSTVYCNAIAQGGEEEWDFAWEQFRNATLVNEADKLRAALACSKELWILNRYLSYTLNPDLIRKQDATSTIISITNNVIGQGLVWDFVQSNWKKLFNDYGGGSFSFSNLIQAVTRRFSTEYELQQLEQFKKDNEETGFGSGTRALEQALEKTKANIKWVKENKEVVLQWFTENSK
Sequence of 72 kDa type IV collagenase (P08253 whole entry): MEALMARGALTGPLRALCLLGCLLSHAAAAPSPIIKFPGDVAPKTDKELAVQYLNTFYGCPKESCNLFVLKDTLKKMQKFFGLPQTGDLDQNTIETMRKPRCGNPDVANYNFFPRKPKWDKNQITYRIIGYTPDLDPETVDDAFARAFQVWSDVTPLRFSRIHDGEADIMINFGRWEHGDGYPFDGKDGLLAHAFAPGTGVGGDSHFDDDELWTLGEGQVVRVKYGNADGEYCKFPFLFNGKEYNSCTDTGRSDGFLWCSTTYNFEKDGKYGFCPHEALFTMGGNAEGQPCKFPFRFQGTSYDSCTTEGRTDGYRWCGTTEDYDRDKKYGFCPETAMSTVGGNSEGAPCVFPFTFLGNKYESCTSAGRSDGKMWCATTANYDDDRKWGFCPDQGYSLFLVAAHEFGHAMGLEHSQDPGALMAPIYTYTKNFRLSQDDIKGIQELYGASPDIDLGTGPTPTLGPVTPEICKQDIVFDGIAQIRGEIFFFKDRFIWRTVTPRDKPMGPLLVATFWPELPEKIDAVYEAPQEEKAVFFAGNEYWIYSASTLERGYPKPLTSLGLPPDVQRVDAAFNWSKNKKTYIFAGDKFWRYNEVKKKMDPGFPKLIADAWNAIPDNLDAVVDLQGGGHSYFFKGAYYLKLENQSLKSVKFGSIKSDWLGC

For the molecule `CC(C)C[C@H](NC(=O)[C@@H](O)[C@H](N)Cc1ccccc1)C(=O)O` [UBENIMEX], the results for the Activity entry with ES2 [1] and in the data set with HUVEC [3] were “Dose-dependent effect” and “Non-toxic”, respectively. Moreover, the result in the data set with HUVEC [2] and in the data set with Aorta was Active. The same molecule had a concentration for 50% growth inhibition (GI50) in [4] of 350 µM. Also, the result in the data set on ES2 [5] was inactive.

For `CC(C)C[C@H](NC(=O)NCc1ccccc1)C(=O)NO`, the figures for the Activity entry with ES2 [1] and in the data set with HUVEC [3] were “Dose-dependent effect” and “Non-toxic”, respectively. Also, the IC50 in data set [6] was above 500 µM; against Aminopeptidase N [7], 3 µM; on Aminopeptidase N [9], 850 nM. In addition, the result in the data set on HUVEC [2] and in the data set on Aorta was Active. Also, in data set [4], the GI50 was above 1000 µM. For the same molecule, at Aminopeptidase N [8], the Ratio IC50 was 10. Moreover, the result with ES2 [5] was inactive.

For orientation: GI50 means the concentration at which growth is held to half of that of the control. As usually defined, the IC50 is the point on the concentration scale where inhibition reaches its midpoint.
